One data set relates to HDAC. As to conditions: cited from earlier work.
The test system of the next data set is tumor xenografts. As to conditions: cited from earlier work.
The nature of data set [1]: Baboon arterial plasma analysis of unmetabolized radiotracer during PET. The data set is classed as in vivo.
Data set [2] relates to Histone Deacetylase in the baboon brain. Nature of the data set: Baboon brain PET imaging with graphical analysis. The format is in vivo. As to conditions: for average reduction in Vd of [^18F]FAHA: comparison of 0.5 and 0.25 mg/kg.
The conditions of data set [3]: cited from earlier work.
Another data set is described as follows: Log D. The data set is classed as physicochemical.
Another data set concerns plasma proteins. Nature of the data set: Plasma protein binding. The data set is classed as in vitro ADME.
Data set [4] in a line: Compartment modelling of [^18F]FAC uptake in baboon brain. The data set is classed as in vivo. Conditions: one animal; fixed for all four studies. The method in brief:
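Two baboons. Arterial blood was sampled every 5 s for 2 min, then at longer intervals, centrifuged, and plasma counted. Brain time-activity curves from studies with the injected labelled metabolite were fitted with one- and two-compartment models. Fitted rate constants were fixed across studies to estimate metabolite brain uptake from peripheral radiotracer metabolism, using the metabolite fraction of arterial plasma input.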

Data set [5] can be described thus: Stability of [^18F]FAHA in medium alone. The format is in vitro ADME. Conditions: incubated in medium alone; no detection of [^18F]FAC.
The nature of a further data set: Plasma protein binding. Conditions: plasma. The format is in vitro ADME.
Data set [6] in a line: In vitro whole blood and plasma incubation, radio-TLC. The format is in vitro ADME, baboon. The method in brief: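 Arterial whole blood or plasma (0.5 ml) came from one baboon 1 h after HDAC-inhibitor pretreatment (0.25 mg/kg), just before radiotracer dosing. Radiotracer was added at room temperature. Percent intact radiotracer was measured by radio-TLC after 10, 20 and 30 min.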

`O=C(CCCCCCC(=O)Nc1ccccc1)NO` [SAHA, suberanilohydroxamic acid]: the “effect on [^18F]FAHA radiotracer uptake” value with HDAC (rat brain study) and in the data set on tumor xenografts (rodent tumor xenograft study) was “inhibit radiotracer uptake” each time. For the same compound, in [1] (SAHA 0.25, 0.5, 1.0 mg/kg iv, dose dependent manner), the “effect on rate of metabolism of [^18F]FAHA in baboon plasma” value is “decrease the rate of metabolism”. Also, the “average % reduction in Vd of [^18F]FAHA” value is 12 ± 12% in [2] (0.25 mg/kg, Brooke); 25 ± 8% in [2] (0.25 mg/kg, Lulu); 43 ± 7% in [2] (1 mg/kg, Brooke, averaged over all 6 ROIs (excluding global)); 52 ± 8% in data set [2] (1 mg/kg, Lulu, averaged over all 6 ROIs (excluding global)). Also, the “average reduction in Vd of [^18F]FAHA” value is recorded as 25± 5% in data set [2] (0.25 mg/kg) and 30± 9% in data set [2] (0.5 mg/kg). In addition, the “clinical doses well tolerated” value in data set [3] is more than 5 mg/kg.
With `O=C(O)C[18F]` [[^18F]FAC, [^18F]fluoroacetate], the logD in the data set “Log D” came out at 0.70. The “% of activity unbound to plasma proteins” value with plasma proteins stood at 57.2%. In [4], the “K1 (2 compartment model, brain uptake of metabolite)” value is reported as 0.018 ml/min/cc; the “k2 (2 compartment model)” value is 0.04 min⁻¹; the “k3 (2 compartment model)” value is 0.008 min⁻¹; the “k4 (2 compartment model)” value is “.003 min⁻¹”.
Regarding `O=C(C[18F])NCCCCCC(=O)Nc1ccccc1` [[^18F]FAHA, 6-([^18F]fluoroacetamido)-1-hexanoicanilide], in the data set on HDAC, the “peak uptake in rat brain” value was 0.44 % ID/g. Moreover, the “tumor to muscle ratios” value in the data set with tumor xenografts (between 30–60 min post-injection) was 2.2–2.4. Besides, the “peak uptake in tumor xenografts” value in the data set with tumor xenografts (peak at 30 min, rats implanted with carcinoma cells) is reported as 0.43 %ID/g. For the same compound, the “% Unmetabolized [^18F]FAHA in baboon plasma” value in data set [1] (animal 1, Baseline, 1min after bolus injection) is 45%; in data set [1] (animal 1, Baseline, 5min), 2%; in data set [1] (animal 1, Baseline, 10min) it was 1%; in data set [1] (animal 1, SAHA 0.25mg/kg iv 1 hour before, 1min) it was 84%; in [1] (animal 1, SAHA 0.25mg/kg iv 1 hour before, 2min), 35%; in data set [1] (animal 1, SAHA 0.25mg/kg iv 1 hour before, 5min) it was 10%. The “% Unmetabolized [^18F]FAHA in baboon plasma” value in [1] (animal 1, SAHA 0.25mg/kg iv 1 hour before, 10min) stood at 6%; in data set [1] (animal 1, SAHA 0.5mg/kg iv 1 hour before, 1min), 78%; in data set [1] (animal 1, SAHA 0.5mg/kg iv 1 hour before, 2min), 39%; in data set [1] (animal 1, SAHA 0.5mg/kg iv 1 hour before, 5min), 14%; in [1] (animal 1, SAHA 0.5mg/kg iv 1 hour before, 10min), 7%; in data set [1] (animal 1, SAHA 1.0mg/kg iv 1 hour before, 1min) it was 86%. Also, the “% Unmetabolized [^18F]FAHA in baboon plasma” value amounted to 34% in data set [1] (animal 1, SAHA 1.0mg/kg iv 1 hour before, 2min); 22% in data set [1] (animal 1, SAHA 1.0mg/kg iv 1 hour before, 5min); 10% in data set [1] (animal 1, SAHA 1.0mg/kg iv 1 hour before, 10min); 52% in data set [1] (animal 2, Baseline, 1min); 6% in data set [1] (animal 2, Baseline, 2min); 2% in [1] (animal 2, Baseline, 5min). Besides, the “% Unmetabolized [^18F]FAHA in baboon plasma” value is 1% in data set [1] (animal 2, Baseline, 10min); 87% in data set [1] (animal 2, SAHA 0.25mg/kg iv 1 hour before, 1min); 49% in data set [1] (animal 2, SAHA 0.25mg/kg iv 1 hour before, 2min); 11% in data set [1] (animal 2, SAHA 0.25mg/kg iv 1 hour before, 5min); 5% in data set [1] (animal 2, SAHA 0.25mg/kg iv 1 hour before, 10min); 78% in [1] (animal 2, SAHA 0.5mg/kg iv 1 hour before, 1min). In addition, the “% Unmetabolized [^18F]FAHA in baboon plasma” value stood at 50% in data set [1] (animal 2, SAHA 0.5mg/kg iv 1 hour before, 2min); 14% in data set [1] (animal 2, SAHA 0.5mg/kg iv 1 hour before, 5min); 6% in [1] (animal 2, SAHA 0.5mg/kg iv 1 hour before, 10min); 85% in data set [1] (animal 2, SAHA 1.0mg/kg iv 1 hour before, 1min); 26% in data set [1] (animal 2, SAHA 1.0mg/kg iv 1 hour before, 5min); 20% in [1] (animal 2, SAHA 1.0mg/kg iv 1 hour before, 10min). Also, in [2] (TACs in the same baboon), the “peak brain uptake relative to [^18F]FAC” value was “more than five times greater”. In addition, the “stability in medium alone” value in [5] was “stable up to 2 h”. Further, the unbound share (fraction unbound) in the data set “Plasma protein binding” was found to be 0.539 ± 0.0176. Further, the “% Unmetabolized [^18F]FAHA after incubation in vitro (radio-TLC)” value in data set [6] (Blood-post (1h after SAHA administration, 0.25 mg/kg), time 10) came out at 16%; in [6] (Blood-post, time 20), 0%; in [6] (Blood-post, time 30) it was 0%; in data set [6] (Blood-pre (before SAHA pretreatment), time 10, room temperature), 13%; in data set [6] (Blood-pre, time 20), 0%; in data set [6] (Blood-pre, time 30) it was 0%. Further, the “% Unmetabolized [^18F]FAHA after incubation in vitro (radio-TLC)” value amounted to 96% in [6] (Plasma-post (1h after SAHA administration), time 10); 96% in data set [6] (Plasma-post, time 20); 94% in [6] (Plasma-post, time 30); 98% in [6] (Plasma-pre (before SAHA pretreatment), time 10); 94% in data set [6] (Plasma-pre, time 20); 94% in data set [6] (Plasma-pre, time 30).

What is called logD is lipophilicity at a set pH, counting ionised and neutral species. Low values mean a more hydrophilic compound, high ones a more lipophilic compound. Usually fraction unbound stands for free concentration divided by total concentration. High values mean weak binding, low ones extensive binding.

(Values after PMC3167688 (Nuclear medicine and biology, 2009).)
